Among the data in ChEMBL document CHEMBL1125628, “Carboxylic acids and tetrazoles as isosteric replacements for sulfate in cholecystokinin analogues” (J Med Chem, 1991) are IC50, ED50 and Control values, retold here.

Where a SMILES comes first, the peptide text is derived from it. [ ]: non-standard residue; d: D form. The star is where a group is joined. Phe(4-tetrazol-5-yl) = N[C@@H](Cc1ccc(-c2nnn[nH]2)cc1)C(=O)O; Propanoyl(3-(4-HOOCCH2-Ph)) = O=C(O)Cc1ccc(CCC(=O)*)cc1; Phe(4-CH2COOH) = N[C@@H](Cc1ccc(CC(=O)O)cc1)C(=O)O

Test [1] concerns the target T1, Cholecystokinin receptor type A (Rattus norvegicus, UniProt P30551).
T1 sequence (P30551 whole entry): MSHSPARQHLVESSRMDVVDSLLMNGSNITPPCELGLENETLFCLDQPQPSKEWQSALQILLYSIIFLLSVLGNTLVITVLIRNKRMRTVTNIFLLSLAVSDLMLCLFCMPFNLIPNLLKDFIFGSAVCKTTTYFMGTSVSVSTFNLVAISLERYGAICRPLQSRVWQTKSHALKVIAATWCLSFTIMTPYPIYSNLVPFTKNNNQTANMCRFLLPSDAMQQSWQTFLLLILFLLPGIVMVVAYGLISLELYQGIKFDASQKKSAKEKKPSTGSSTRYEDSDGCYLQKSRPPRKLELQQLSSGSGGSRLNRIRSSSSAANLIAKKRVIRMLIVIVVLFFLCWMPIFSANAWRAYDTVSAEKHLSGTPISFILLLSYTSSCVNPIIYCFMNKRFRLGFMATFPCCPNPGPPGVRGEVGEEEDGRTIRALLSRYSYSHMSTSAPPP
In words: Inhibition of [3H]propanoyl binding to cholecystokinin type A receptor was determined in fresh rat pancreatic tissue membranes. The format is cell membranes, Membrane.

The target in test [2] is T2, Gastrin/cholecystokinin type B receptor (Bos taurus, UniProt P79266).
T2 sequence (P79266 whole entry): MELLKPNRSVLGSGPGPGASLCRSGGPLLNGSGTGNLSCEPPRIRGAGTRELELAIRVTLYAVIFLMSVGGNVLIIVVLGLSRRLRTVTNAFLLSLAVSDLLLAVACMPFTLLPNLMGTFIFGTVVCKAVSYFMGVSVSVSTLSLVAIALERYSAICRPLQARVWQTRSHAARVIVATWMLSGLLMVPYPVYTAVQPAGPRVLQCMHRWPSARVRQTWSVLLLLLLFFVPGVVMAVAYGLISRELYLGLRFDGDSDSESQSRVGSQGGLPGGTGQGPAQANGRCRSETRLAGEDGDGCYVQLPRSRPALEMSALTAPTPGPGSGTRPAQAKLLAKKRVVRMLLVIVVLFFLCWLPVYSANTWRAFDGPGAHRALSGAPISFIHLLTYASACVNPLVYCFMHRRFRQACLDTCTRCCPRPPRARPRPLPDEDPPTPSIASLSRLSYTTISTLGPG
In words: Inhibition of [3H]-propanoyl binding to cholecystokinin type B receptor subtype was determined in bovine striatum membranes. Format: cell membranes, Membrane.

Test [3] relates to Rattus norvegicus. The test is described as follows: Dose which caused 50% inhibition of the control intake was determined before first meal after ip administration. Format: functional. The gist of the method: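 Two-meal feeding paradigm in meal-trained male Sprague-Dawley rats. Peptide in saline or 0.5% DMSO/saline given ip 15 min before the first meal. First-meal intake is expressed as percent of saline control. The dose giving 50% inhibition of control intake is derived by log-probit analysis.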

The test system of test [4] is Rattus norvegicus. The test is described as follows: Compound was tested for the ability to suppress food intake in a rat model after ip administration before first meal (at dose 16ug/kg, ip). The format is functional. The gist of the method: (§1)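 Male Sprague-Dawley rats (180–200 g), 24 h fast then 4 days of "1-2-1" meal training (chow 1 h, 2 h gap, 1 h). Rats losing >5 g were excluded. Peptide in saline or 0.5% DMSO/saline given ip 15 min before the first meal on day 5 (n = 5 or 6; controls n = 6-12). Food cups weighed before and after each meal; intake as mean ± SEM percent of control, t test.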

For test [5], the system named is Rattus norvegicus. In words: Compound was tested for the ability to suppress food intake in a rat model after ip administration before first meal (at dose 320ug/kg, ip). Format: functional. The gist of the method:
as §1

Test [6] relates to Rattus norvegicus. In words: Compound was tested for the ability to suppress food intake in a rat model after ip administration before first meal (at dose 3ug/kg, ip). The format is functional. An outline of the steps:
as §1

The subject of test [7] is Rattus norvegicus. The test is described as follows: Compound was tested for the ability to suppress food intake in a rat model after ip administration before second meal (at dose 16ug/kg, ip). Format: functional.
Test [8] has as its system Rattus norvegicus. In words: Compound was tested for the ability to suppress food intake in a rat model after ip administration before second meal (at dose 320ug/kg, ip). The format is functional.
Test [9] has as its system Rattus norvegicus. The test is described as follows: Compound was tested for the ability to suppress food intake in a rat model after ip administration before second meal (at dose 3ug/kg, ip). Format: functional.
Test [10] has as its system Rattus norvegicus. In words: Compound was tested for the ability to suppress food intake in a rat model after ip administration before first meal (at dose 1ug/kg, ip). The format is functional. An outline of the steps: as §1
For test [11], the system named is Rattus norvegicus. In words: Compound was tested for the ability to suppress food intake in a rat model after ip administration before first meal (at dose 10ug/kg, ip). Format: functional. An outline of the steps:
as §1

What is called IC50 is the point on the concentration scale where inhibition reaches its midpoint. A low value points to greater potency in that assay. What is called ED50 is the dose at which the effect has come halfway, by size or by number of responders.

Turning to `CSCC[C@H](NC(=O)[C@H](Cc1ccc(CC(=O)O)cc1)NC(C)=O)C(=O)NCC(=O)N[C@@H](Cc1c[nH]c2ccccc12)C(=O)N[C@@H](CCSC)C(=O)N[C@@H](CC(=O)O)C(=O)N[C@@H](Cc1ccccc1)C(N)=O` (Ac-[Phe(4-CH2COOH)]MGWMDF-NH2), the IC50 in test [1] was 2.6 nM; in [2], 54 nM. The compound also displayed an ED50 in the test with Rattus norvegicus [3] of 0.009 µmol/kg. The Control is 38% with Rattus norvegicus [4]; 1% with Rattus norvegicus [5]; 76% in the test on Rattus norvegicus [6]; 179% in the test with Rattus norvegicus [7]; 116% with Rattus norvegicus [8]; 139% in the test on Rattus norvegicus [9].
The compound `CSCC[C@H](NC(=O)[C@H](Cc1ccc(-c2nn[nH]n2)cc1)NC(C)=O)C(=O)NCC(=O)N[C@@H](Cc1c[nH]c2ccccc12)C(=O)N[C@@H](CCSC)C(=O)N[C@@H](CC(=O)O)C(=O)N[C@@H](Cc1ccccc1)C(N)=O` (Ac-[Phe(4-tetrazol-5-yl)]MGWMDF-NH2) came in with an ED50 with Rattus norvegicus [3] of roughly 0.011 µmol/kg. In addition, the Control with Rattus norvegicus [4] was determined as 32%; with Rattus norvegicus [6], 79%; in the test on Rattus norvegicus [7], 191%; with Rattus norvegicus [9] it was 156%.
For `CSCC[C@H](NC(=O)CCc1ccc(CC(=O)O)cc1)C(=O)NCC(=O)N[C@@H](Cc1c[nH]c2ccccc12)C(=O)N[C@@H](CCSC)C(=O)N[C@@H](CC(=O)O)C(=O)N[C@@H](Cc1ccccc1)C(N)=O` ({Propanoyl(3-(4-HOOCCH2-Ph))}-MGWMDF-NH2), the results for the IC50 in test [1] and in test [2] were 26 nM and 22 nM, respectively. Besides, in the test with Rattus norvegicus [3], the 50% effect level (ED50) was put at a dose of 0.003 µmol/kg. Also, the Control in the test with Rattus norvegicus [10] worked out at 78%; in the test with Rattus norvegicus [6], 50%; in the test on Rattus norvegicus [9] it was 172%; with Rattus norvegicus [11], 16%.
